From ChEMBL document CHEMBL5329220, “Discovery of pyrazolopyrimidines that selectively inhibit CSF-1R kinase by iterative design, synthesis and screening against glioblastoma cells” (RSC Med Chem, 2023)
The source made the active and inactive calls. The rule behind the calls is not given here.

Legend:
U-87 MG [1] = assay: Antiproliferative activity against human U87 cells assessed as reduction in cell viability incubated for 5 days by PrestoBlue reagent based fluorescence assay; assay type: functional, U-87MG ATCC; conditions: 120 h
Outline: (§1)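 Cells seeded in DMEM/10% FBS/2 mM L-glutamine (U87 1×10^3, T98 5×10^2 per well), allowed 48 h at 37 °C, then given fresh medium plus compound from 20× intermediate stocks; untreated wells had 0.1% v/v DMSO. After 5 d, PrestoBlue reading (ex 540, em 590 nm, 60–90 min). EC50 from 4-parameter logistic fit of values normalised to untreated cells, bottom fixed at zero.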

E21 [2] = assay: Antiproliferative activity against human E21 cells assessed as reduction in cell survival incubated for 72 hrs by Hoechst staining based nuclei count assay
T98 [3] = assay: Antiproliferative activity against human T98 cells assessed as reduction in cell viability incubated for 5 days by PrestoBlue reagent based fluorescence assay; assay type: functional; conditions: T98, 120 h; outline: as §1
T98 [4] = assay: Antiproliferative activity against human T98 cells assessed as reduction in cell viability at 3 to 30 uM incubated for 5 days by PrestoBlue reagent based fluorescence assay; assay type: functional; conditions: dose 3-30 µM, time 5.0 day
Outline: (§2)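 U87 (1×10^3/well) and T98 (5×10^2/well) cells in DMEM with 10% FBS and 2 mM L-glutamine, grown 48 h at 37 °C, 5% CO2, then medium replaced. Compounds added from 20× intermediate dilutions at 3, 10 and 30 μM for 5 d, in triplicate; DMSO 0.1% v/v control. PrestoBlue 60–90 min, fluorescence ex 540/em 590 nm. Normalised to untreated cells; 4-parameter logistic fit, minimum constrained to zero.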

U-87 MG [5] = assay: Antiproliferative activity against human U87 cells assessed as reduction in cell viability incubated at 3 to 30 uM for 5 days by PrestoBlue reagent based fluorescence assay; assay type: functional; conditions: U-87MG ATCC, dose 3-30 µM, time 5.0 day; outline: as §2
E21 [6] = assay: Antiproliferative activity against human E21 cells assessed as phenotypic change at 1 to 5 uM incubated for 72 hrs in presence of INK128 by Hoechst 33342/ Alexa Fluor 488 staining based PCA analysis; assay type: functional, cell-based; conditions: dose 1-5 µM
Outline: (§3)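 Patient-derived glioma stem cells kept in laminin-coated DMEM/F12 with FGF, EGF, B27 and N2, plated at 500–1500 cells/well on laminin (10 μg mL−1). After overnight attachment, dosed in triplicate with 0.1% DMSO final, 72 h at 37 °C. Live MitoTracker DeepRed (final 300 nM, 30 min), formaldehyde fixation (final 4%), Cell Painting staining and imaging, CellProfiler features, PCA of phenotypic profiles.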

E57 [7] = assay: Antiproliferative activity against human E57 cells assessed as reduction in cell viability at 0.01 to 10 uM incubated for 72 hrs by Hoechst staining based nuclei count assay; conditions: dose 0.01-10 µM
E31 = assay: Antiproliferative activity against human E31 cells assessed as phenotypic change at 1 to 5 uM incubated for 72 hrs in presence of INK128 by Hoechst 33342/ Alexa Fluor 488 staining based PCA analysis; assay type: functional, cell-based; conditions: dose 1-5 µM; outline: as §3
E21 [8] = assay: Antiproliferative activity against human E21 cells assessed as reduction in cell viability at 0.01 to 10 uM incubated for 72 hrs by Hoechst staining based nuclei count assay; conditions: dose 0.01-10 µM
E57 [9] = assay: Antiproliferative activity against human E57 cells assessed as phenotypic change at 1 to 2.5 uM incubated for 72 hrs in presence of INK128 by Hoechst 33342/ Alexa Fluor 488 staining based PCA analysis; conditions: dose 1-2.5 µM

SMILES	EC50 (T98 [3]) [µM]	Activity (T98 [4])	further results
CN(C)C1CCN(CC#Cc2nn(C3CCCCC3)c3nc(NC(C)(C)C)ncc23)C1 (stereo not given)	2.54	–	EC50 (U-87 MG [1]): 2.71 µM; Activity (E21 [2]): Dose-Dependent Effect
CNc1ncc2c(C#CCN3CCCCCC3)nn(CC3CCCC3)c2n1	4.6	–	–
CNc1ncc2c(C#CCN3CCCC(N(C)C)C3)nn(CC3CCCCC3)c2n1 (stereo not given)	–	Active	–
CN(C)C1CCCN(CC#Cc2nn(CC3CCCC3)c3nc(NCc4ccccc4)ncc23)C1 (stereo not given)	< 4	–	–
CCCNc1ncc2c(C#CCN3CCCC(N(C)C)C3)nn(CC3CCCC3)c2n1 (stereo not given)	< 4	–	–
Cn1nnc2c(C(N)=O)ncn2c1=O	–	–	Activity (U-87 MG [5]): Active
CCOC(=O)N1CCN(CC#Cc2nn(CC3CCCC3)c3nc(NC)ncc23)CC1	–	Active	–
CNc1ncc2c(C#CCN3CCCC(N(C)C)C3)nn(C3CCCCC3)c2n1 (stereo not given)	–	Active	–
CN(C)C1CCCN(CC#Cc2nn(C3CCCC3)c3nc(NC(C)(C)C)ncc23)C1 (stereo not given)	–	Active	Activity (E21 [2]): Dose-Dependent Effect; Activity (U-87 MG [5]): Active
CCC(CC)Nc1ncc2c(C#CCN3CCCC(N(C)C)C3)nn(CC3CCCC3)c2n1 (stereo not given)	< 4	–	Activity (E21 [2]): Dose-Dependent Effect
CNc1ncc2c(C#CCN3CCCC(N(C)C)C3)nn(C3CCCC3)c2n1 (stereo not given)	–	Active	–
CNc1ncc2c(C#CCN3CCC(N(C)C)CC3)nn(CC3CCCC3)c2n1	14.8	–	EC50 (U-87 MG [1]): 15.9 µM
CN(C)C1CCN(CC#Cc2nn(C3CCCC3)c3nc(NCc4ccccc4)ncc23)C1 (stereo not given)	2	–	Activity (E21 [6]): Active; Activity (E57 [7]): Active; Activity (E31): Active; Activity (E21 [8]): Active; Activity (E57 [9]): Active
CN(C)C1CCCN(CC#Cc2nn(CC3CCCC3)c3nc(NC(C)(C)C)ncc23)C1 (stereo not given)	< 4	–	–
CCOC(=O)C1CCN(CC#Cc2nn(CC3CCCC3)c3nc(NC)ncc23)CC1	–	Active	–
CC1CCN(CC#Cc2nn(CC3CCCC3)c3ncnc(N)c23)CC1	< 30	–	EC50 (U-87 MG [1]): < 30 µM
CNc1ncc2c(C#CCN3CCCC(N(C)C)C3)nn(CC3CCCC3)c2n1 (racemic)	10.8	–	EC50 (U-87 MG [1]): 5 µM
CNc1ncc2c(C#CCN3CCC(NC(C)=O)CC3)nn(CC3CCCC3)c2n1	–	Active	–
CN(C)C1CCCN(CC#Cc2nn(C3CCCCC3)c3nc(NC(C)(C)C)ncc23)C1 (stereo not given)	–	Active	Activity (U-87 MG [5]): Active
CN(C)C1CCCN(CC#Cc2nn(CC3CCCCC3)c3nc(NC(C)(C)C)ncc23)C1 (stereo not given)	–	Active	Activity (U-87 MG [5]): Active
